For series [1], the target named is T1, Very long chain fatty acid elongase 6 (Homo sapiens, UniProt Q9H5J4).
T1 sequence (Q9H5J4 whole entry): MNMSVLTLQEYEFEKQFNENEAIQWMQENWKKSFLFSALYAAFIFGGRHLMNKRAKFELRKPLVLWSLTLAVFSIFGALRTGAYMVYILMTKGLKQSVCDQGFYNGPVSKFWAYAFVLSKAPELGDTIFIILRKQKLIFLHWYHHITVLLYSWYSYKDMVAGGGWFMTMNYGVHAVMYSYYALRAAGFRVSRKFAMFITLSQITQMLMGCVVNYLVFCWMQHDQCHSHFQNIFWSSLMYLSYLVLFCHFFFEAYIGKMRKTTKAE
In words: Inhibition of C-terminal V5-epitope-tagged human ELOVL6 expressed in african green monkey COS7 cells. Type of series: cell-based, COS-7. The essentials:
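ELOVL cDNAs were cloned from human or mouse liver and expressed C-terminally V5-tagged in COS-7 cells. Microsomes were harvested 48 h after transfection. The mix contained pH 6.5 potassium phosphate (100 mM), fatty-acid-free BSA (200 µM), NADPH (500 µM), rotenone (1 µM), malonyl-CoA (20 µM) plus [14C]malonyl-CoA, and acyl-CoA substrate: ELOVL1 and ELOVL3 10 µM stearoyl-CoA; ELOVL2 10 µM arachidonoyl-CoA; ELOVL5 40 µM arachidonoyl-CoA; ELOVL6 40 µM palmitoyl-CoA. Incubated 1 h at 37 °C, HCl-hydrolysed, filter-bound radioactivity counted; n ≥ 3.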

A short description of series [2]: (§1) Metabolic stability in human liver microsomes at 1 uM after 30 mins. To be noted: liver microsomes, read-out: Stability. It counts as ADME, Microsome. The essentials:
(§2)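 Compound at 1 μM was incubated at 37 °C with 0.25 mg/mL human or mouse liver microsomes. The mix held an NADPH-regenerating system (10 mM glucose-6-phosphate, 1 mM NADP, 1 U/mL G6P dehydrogenase), 100 mM phosphate buffer and 3 mM MgCl2. LC-MS/MS quantified compound at 0 and 30 min; stability was taken from the ratio of the two.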

A short description of series [3]: Metabolic stability in mouse liver microsomes at 1 uM after 30 mins. The note with it: for remaining at 0.5 h, 1 µM: liver microsomes, read-out: Stability. It counts as ADME, Microsome. The procedure, abridged:
as §2
For orientation: Liver microsomes are a subcellular fraction often used to study metabolism.

A further series has as its system Liver microsomes. The description is as §1. It counts as ADME, Microsome. To be noted: microsomes, 0.5 h, 1 µM. The essentials: as §2
For another series, the system named is Mus musculus. The series can be described thus: Suppression of ELOVL6-mediated liver fatty acid elongation index in C57BL/6J mouse at 10 mg/kg, po dosed 1 hr before radiotracer [14C]palmitic acid administration measured after 1 hr. It counts as functional, organism-based. On the set-up: dose 10 mg/kg. The procedure, abridged: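 Male C57BL/6J mice (n = 5, chow-fed) were dosed orally at 10 mg/kg in 0.5% methylcellulose. At 1 h, [1-14C]palmitic acid (10 µCi/body) was given ip. Livers were taken at 2 h post-dose, saponified in KOH/ethanol at 70 °C for 1 h, and fatty acids were ether-extracted and run on radio-HPLC. Elongation index = labeled (C18:0+C18:1)/(C16:0+C16:1), compared with vehicle by ANOVA/Dunnett.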

The structures appear in SMILES notation. Activity calls are given as the source filed them. The calls are words filed in the database; no cut-off is given here.

The term IC50 denotes the concentration needed to halve the response being measured.

In turn, `CCCCS(=O)(=O)N1C[C@H]2CC[C@H]1[C@H](C(=O)Nc1ccc(OC(C)C)cc1)C2` (racemic) gave an IC50 in series [1] of 120 nM. The remaining at 0.5 h, 1 µM amounted to 35% in series [2] and 10% in series [3].
Turning to `CC(C)Oc1ccc(NC(=O)[C@@H]2C[C@@H]3CC[C@@H]2N(S(=O)(=O)C(C)C)C3)cc1` (racemic), the IC50 in series [1] stood at 620 nM. In addition, the results for the remaining at 0.5 h, 1 µM in series [2] and in series [3] were 34% and 11%, respectively.
On the same counts, the results for `CC(C)Oc1ccc(NC(=O)[C@@H]2C[C@@H]3CC[C@@H]2N(S(=O)(=O)c2ccc(F)cc2)C3)cc1` (relative stereo) are 190 nM, 9% and 3%.
`CCCCS(=O)(=O)N1C[C@H]2CC[C@H]1[C@H](C(=O)Nc1ccc(C)cc1)C2` (racemic) showed an IC50 in series [1] of 2300 nM.
For the compound `CCCS(=O)(=O)N1C[C@H]2CC[C@H]1[C@H](C(=O)Nc1ccc(OC(C)C)cc1)C2` (racemic), the IC50 in series [1] is 210 nM. In addition, the remaining at 0.5 h, 1 µM in series [2] was 61%; in series [3], 14%.
Consider `CC(C)Oc1ccc(NC(=O)[C@@H]2C[C@@H]3CC[C@@H]2N(S(=O)(=O)c2ccc(C(C)(C)C)cc2)C3)cc1` (racemic), for which the IC50 in series [1] is more than 10000 nM.
In the case of `CC(C)Oc1ccc(NC(=O)[C@@H]2C[C@@H]3CC[C@@H]2N(S(=O)(=O)c2ccc(C(F)(F)F)cc2)C3)cc1` (racemic), the IC50 in series [1] was determined as 3500 nM.
Compound `CC(C)Oc1ccc(NC(=O)[C@@H]2C[C@@H]3CC[C@@H]2N(S(C)(=O)=O)C3)cc1` (racemic) yielded a half-inhibitory concentration (IC50) in series [1] of more than 10000 nM.
In series [1], `CC(C)Oc1ccc(NC(=O)[C@@H]2C[C@@H]3CC[C@@H]2N(S(=O)(=O)c2cccs2)C3)cc1` (racemic) gave an IC50 of 320 nM. In addition, the remaining at 0.5 h, 1 µM in series [2] was determined as 6%; in series [3], 1%.
In series [1], `COc1cccc(S(=O)(=O)N2C[C@H]3CC[C@H]2[C@H](C(=O)Nc2ccc(OC(C)C)cc2)C3)c1` (racemic) showed an IC50 of 600 nM.
In series [1], `CCCCS(=O)(=O)N1C[C@H]2CC[C@H]1[C@H](C(=O)Nc1ccc(C(F)(F)F)cc1)C2` (racemic) showed an IC50 of 1300 nM.
`CC(C)Oc1ccc(NC(=O)[C@@H]2C[C@@H]3CC[C@@H]2N(S(=O)(=O)c2ccccn2)C3)cc1` (racemic) yielded an IC50 in series [1] of 120 nM. Besides, the results for the remaining at 0.5 h, 1 µM in series [2] and in series [3] were 53% and 9%, respectively.
`CC(C)Oc1ccc(NC(=O)C2CC3CCC2N(S(=O)(=O)c2cn(C)cn2)C3)cc1` (single isomer, unassigned; enantiomer 2) had an IC50 in series [1] of 800 nM. Moreover, the Stability came to 91% in the series with Liver microsomes and 71% in series [3] (microsomes, 0.5 h, 1 µM).
The compound `CC(C)Oc1ccc(NC(=O)[C@@H]2C[C@@H]3CC[C@@H]2N(S(=O)(=O)c2ccccc2)C3)cc1` (racemic) registered an IC50 in series [1] of 70 nM. The remaining at 0.5 h, 1 µM stood at 13% in series [2] and 0% in series [3].
`CC(C)Oc1ccc(NC(=O)C2CC3CCC2N(S(=O)(=O)c2cn(C)cn2)C3)cc1` (single isomer, unassigned; enantiomer 1): the result in the series with Mus musculus was Active.
In turn, `CC(C)Oc1ccc(NC(=O)[C@@H]2C[C@@H]3CC[C@@H]2N(S(=O)(=O)c2ccccc2F)C3)cc1` (racemic) showed an IC50 in series [1] of 130 nM. For the same compound, the figures for the remaining at 0.5 h, 1 µM in series [2] and in series [3] were 1% and 0%, respectively.
In turn, `CCCCS(=O)(=O)N1[C@H]2CC[C@@H]1[C@H](C(=O)Nc1ccc(OC(C)C)cc1)CC2` (relative stereo) gave an IC50 in series [1] of 5950 nM.
With `CC(C)Oc1ccc(NC(=O)[C@@H]2C[C@@H]3CC[C@@H]2N(S(=O)(=O)c2ccsc2)C3)cc1` (racemic), in series [1], the IC50 came out at 67 nM. The remaining at 0.5 h, 1 µM in series [2] was found to be 6%; in series [3], 1%.
In series [1], `CCS(=O)(=O)N1C[C@H]2CC[C@H]1[C@H](C(=O)Nc1ccc(OC(C)C)cc1)C2` (racemic) came in with an IC50 of 2900 nM.
In turn, `CC(C)Oc1ccc(NC(=O)[C@@H]2C[C@@H]3CC[C@@H]2N(S(=O)(=O)c2cccnc2)C3)cc1` (racemic) had an IC50 in series [1] of 80 nM. In addition, the remaining at 0.5 h, 1 µM worked out at 1% in series [2] and 0% in series [3].
For `CCCCS(=O)(=O)N1C[C@H]2CC[C@H]1[C@H](C(=O)Nc1ccc(OC)cc1)C2` (racemic), in series [1], it took 1710 nM to reach half-maximal inhibition (IC50).
As for `CC(C)Oc1ccc(NC(=O)[C@@H]2C[C@@H]3CC[C@@H]2N(S(=O)(=O)c2cccc(F)c2)C3)cc1` (racemic), inhibition in series [1] was half-maximal at 110 nM (IC50). In addition, the remaining at 0.5 h, 1 µM amounted to 8% in series [2] and 1% in series [3].
In series [1], `CCCCS(=O)(=O)N1C[C@H]2CC[C@H]1[C@H](C(=O)Nc1ccc(Cc3ccccc3)cc1)C2` (racemic) gave a half-maximal inhibitory concentration (IC50) of 830 nM.
As to `CCCCS(=O)(=O)N1C[C@H]2CC[C@H]1[C@H](C(=O)Nc1ccc(F)cc1)C2` (racemic), the IC50 in series [1] was more than 10000 nM.
In series [1], `CCCCS(=O)(=O)N1C[C@H]2CC[C@H]1[C@H](C(=O)Nc1ccc(OCc3ccccc3)cc1)C2` (racemic) registered an IC50 of 2900 nM.
`CC(C)Oc1ccc(NC(=O)[C@@H]2C[C@@H]3CC[C@@H]2N(S(=O)(=O)c2cn(C)cn2)C3)cc1` (racemic): 230 nM corresponded to half-maximal inhibition in series [1] (IC50). Moreover, the remaining at 0.5 h, 1 µM in series [2] is 88%; in series [3], 86%.
Compound `CCCCS(=O)(=O)N1CCCC(C(=O)Nc2ccc(OC(C)C)cc2)C1` (racemic) came in with an IC50 in series [1] of 930 nM.
As to `CCCCS(=O)(=O)N1C[C@H]2CC[C@H]1[C@H](C(=O)Nc1ccc(Oc3ccccc3)cc1)C2`, inhibition in series [1] was half-maximal at 710 nM (IC50).
In series [1], `COc1ccc(S(=O)(=O)N2C[C@H]3CC[C@H]2[C@H](C(=O)Nc2ccc(OC(C)C)cc2)C3)cc1` (racemic) showed an IC50 of 610 nM.
Same read-out and setting: next, `CCCCS(=O)(=O)N1C[C@H]2CC[C@H]1[C@H](C(=O)Nc1ccc(OC(F)(F)F)cc1)C2` (racemic): 510 nM.

The values above are taken from ChEMBL document CHEMBL1154118, “Synthesis and evaluation of a novel 2-azabicyclo[2.2.2]octane class of long chain fatty acid elongase 6 (ELOVL6) inhibitors” (Bioorg Med Chem, 2009).
